Results as given in ChEMBL document CHEMBL4619801, “Discovery of Phthalazinone Derivatives as Novel Hepatitis B Virus Capsid Inhibitors” (J Med Chem, 2020).

Assays:
[1] = Drug metabolism in dog liver microsomes at 3 uM in presence of NADPH incubated for 60 mins by UPLC-UV/QTOF MS analysis relative to control; format: ADME, Canis lupus familiaris, Microsome; settings: read-out: Drug metabolism
In short: (§1)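 Each incubation held liver microsomes (human, monkey, dog, rat or mouse) at 0.5 mg/mL with 3.0 μM compound in 100 mM potassium phosphate, pH 7.4. After 3 min prewarming at 37 °C, the reaction was started with 1 mM NADPH. It was stopped at 60 min with ice-cold acetonitrile. Parent remaining and metabolites were judged from relative UV area.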

[2] = Oral bioavailability in Sprague-Dawley rat at 20 mg/kg dosed as single administration; format: ADME, organism-based; settings: in vivo
[3] = Drug metabolism in dog liver microsomes assessed as compound level by measuring LC-MS area at 3 uM in presence of NADPH incubated for 60 mins by UPLC-UV/QTOF MS analysis; format: ADME, Canis lupus familiaris, Microsome; settings: 1 h; in short: as §1
[4] = Cytotoxicity in human HepG2.2.15 cells assessed as reduction in cell viability incubated for 8 days by MTT assay; format: cell-based, HepG2 2.2.15
In short: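 This was run in the same 8-day HepG2.2.15 cultures. After the medium was removed, MTT was added (final 2.5 mg/mL) for 1 h at 37 °C. Cells were lysed in 10% SDS/50% DMF, pH 7.2, and OD was read at 570 nm to give % cell death. CC50 was averaged with SD from at least two independent determinations.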

[5] = Drug metabolism in mouse liver microsomes assessed as compound level by measuring UV-area of metabolite-M1 at 3 uM in presence of NADPH incubated for 60 mins by UPLC-UV/QTOF MS analysis; format: ADME, Microsome; settings: 1 h; in short: as §1
[6] = Drug metabolism in mouse liver microsomes assessed as compound level by measuring LC-MS area of metabolite-M2 at 3 uM in presence of NADPH incubated for 60 mins by UPLC-UV/QTOF MS analysis; format: ADME, Microsome; settings: 1 h; in short: as §1
[7] = Toxicity in human HepG2.2.15 cells; format: cell-based, HepG2 2.2.15
In short: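 HepG2.2.15 cells seeded at 4 × 10³ cells/well and exposed to a range of compound concentrations for 8 days. MTT (final 2.5 mg/mL) was added for 1 h at 37 °C, then cells were lysed in 10% SDS/50% DMF, pH 7.2. OD was read at 570 nm and % cell death calculated. CC50 is the mean ± SD of at least two independent determinations.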

[8] = Drug level in Sprague-Dawley rat liver at 20 mg/kg, po dosed as single administration measured up to 24 hrs; format: ADME, organism-based; settings: in vivo
[9] = Drug metabolism in human liver microsomes assessed as compound level by measuring UV-area at 3 uM in presence of NADPH incubated for 60 mins by UPLC-UV/QTOF MS analysis; format: ADME, Microsome; settings: 1 h; in short: as §1
[10] = Drug metabolism in human liver microsomes assessed as compound level by measuring UV-area of metabolite-M1 at 3 uM in presence of NADPH incubated for 60 mins by UPLC-UV/QTOF MS analysis; format: ADME, Microsome; settings: 1 h; in short: as §1
[11] = Drug metabolism in mouse liver microsomes assessed as compound level by measuring LC-MS area of metabolite-M1 at 3 uM in presence of NADPH incubated for 60 mins by UPLC-UV/QTOF MS analysis; format: ADME, Microsome; settings: 1 h; in short: as §1
[12] = Drug metabolism in monkey liver microsomes assessed as compound level by measuring UV-area of metabolite-M1 at 3 uM in presence of NADPH incubated for 60 mins by UPLC-UV/QTOF MS analysis; format: ADME, Macaca mulatta, Microsome; settings: rhesus monkey, 1 h; in short: as §1
[13] = Half life in Sprague-Dawley rat at 2 mg/kg, iv dosed as single administration; format: ADME, organism-based; settings: in vivo
[14] = Drug metabolism in dog liver microsomes assessed as compound level by measuring LC-MS area of metabolite-M1 at 3 uM in presence of NADPH incubated for 60 mins by UPLC-UV/QTOF MS analysis; format: ADME, Canis lupus familiaris, Microsome; settings: 1 h; in short: as §1
[15] = Drug metabolism in monkey liver microsomes assessed as compound level by measuring LC-MS area of metabolite-M1 at 3 uM in presence of NADPH incubated for 60 mins by UPLC-UV/QTOF MS analysis; format: ADME, Macaca mulatta, Microsome; settings: rhesus monkey, 1 h; in short: as §1
[16] = Drug metabolism in rat liver microsomes assessed as compound level by measuring UV-area at 3 uM in presence of NADPH incubated for 60 mins by UPLC-UV/QTOF MS analysis; format: ADME, Microsome; settings: 1 h; in short: as §1
[17] = Drug metabolism in monkey liver microsomes assessed as compound level by measuring LC-MS area at 3 uM in presence of NADPH incubated for 60 mins by UPLC-UV/QTOF MS analysis; format: ADME, Macaca mulatta, Microsome; settings: rhesus monkey, 1 h; in short: as §1
[18] = Drug metabolism in monkey liver microsomes assessed as compound level by measuring UV-area at 3 uM in presence of NADPH incubated for 60 mins by UPLC-UV/QTOF MS analysis; format: ADME, Macaca mulatta, Microsome; settings: rhesus monkey, 1 h; in short: as §1
[19] = Drug metabolism in rat liver microsomes assessed as compound level by measuring LC-MS area of metabolite-M1 at 3 uM in presence of NADPH incubated for 60 mins by UPLC-UV/QTOF MS analysis; format: ADME, Microsome; settings: 1 h; in short: as §1
[20] = Tmax in Sprague-Dawley rat at 20 mg/kg, po dosed as single administration; format: ADME, organism-based; settings: in vivo
[21] = Drug metabolism in rat liver microsomes assessed as compound level by measuring UV-area of metabolite-M1 at 3 uM in presence of NADPH incubated for 60 mins by UPLC-UV/QTOF MS analysis; format: ADME, Microsome; settings: 1 h; in short: as §1
[22] = Retention time of the compound by […]; format: physicochemical
[23] = test system: Hepatitis B virus; assay: Antiviral activity against Hepatitis B virus assessed as reduction in HBV DNA-free capsid formation; format: functional, organism-based
[24] = Drug metabolism in dog liver microsomes assessed as compound level by measuring UV-area of metabolite-M1 at 3 uM in presence of NADPH incubated for 60 mins by UPLC-UV/QTOF MS analysis; format: ADME, Canis lupus familiaris, Microsome; settings: 1 h; in short: as §1
[25] = AUC (0 to t) in Sprague-Dawley rat at 20 mg/kg, po dosed as single administration; format: ADME, organism-based; settings: in vivo
[26] = Drug metabolism in mouse liver microsomes assessed as compound level by measuring LC-MS area at 3 uM in presence of NADPH incubated for 60 mins by UPLC-UV/QTOF MS analysis; format: ADME, Microsome; settings: 1 h; in short: as §1
[27] = Drug metabolism in mouse liver microsomes at 3 uM in presence of NADPH incubated for 60 mins by UPLC-UV/QTOF MS analysis relative to control; format: ADME, Microsome; in short: as §1
[28] = Drug metabolism in rat liver microsomes at 3 uM in presence of NADPH incubated for 60 mins by UPLC-UV/QTOF MS analysis relative to control; format: ADME, Microsome; settings: read-out: Drug metabolism; in short: as §1
[29] = Drug metabolism in dog liver microsomes assessed as compound level by measuring UV-area at 3 uM in presence of NADPH incubated for 60 mins by UPLC-UV/QTOF MS analysis; format: ADME, Canis lupus familiaris, Microsome; settings: 1 h; in short: as §1
[30] = Drug metabolism in human liver microsomes assessed as compound level by measuring LC-MS area of metabolite-M1 at 3 uM in presence of NADPH incubated for 60 mins by UPLC-UV/QTOF MS analysis; format: ADME, Microsome; settings: 1 h; in short: as §1
[31] = Drug metabolism in monkey liver microsomes at 3 uM in presence of NADPH incubated for 60 mins by UPLC-UV/QTOF MS analysis relative to control; format: ADME, Macaca mulatta, Microsome; settings: rhesus monkey, read-out: Drug metabolism; in short: as §1

Cc1cc(-c2ccc(F)nc2F)nn(Cc2ccc(Cl)cc2)c1=O
metabolised at 1 h, 3 µM [1]: 79%
bioavailability [2]: 25.3%
Activity [3]: 3.09 ×10³ No_unit
CC50 at 192 h [4]: 83.8 µM
Activity [5]: 117 ×10³ No_unit
Activity [6]: 0.79 ×10³ No_unit
CC50 [7]: 90.6 µM
Drug uptake [8]: Not Active
Activity [9]: 82 ×10³ No_unit
Activity [10]: 51.3 ×10³ No_unit
Activity [11]: 10.3 ×10³ No_unit
Activity [12]: 113 ×10³ No_unit
t1/2 [13]: 122 min
Activity [14]: 5.97 ×10³ No_unit
Activity [15]: 8.3 ×10³ No_unit
Activity [16]: 44.8 ×10³ No_unit
Activity [17]: 5.42 ×10³ No_unit
Activity [18]: 34.1 ×10³ No_unit
Activity [19]: 3.05 ×10³ No_unit
Tmax [20]: 15 min
Activity [21]: 56.7 ×10³ No_unit
Retention_time [22]: 7.3 min
IC50 [23]: 0.087 µM
Activity [24]: 84.6 ×10³ No_unit
AUC(0-t) [25]: 1100 ng·h/mL
Activity [26]: 1 ×10³ No_unit
metabolised at 1 h, 3 µM [27]: > 95%
metabolised at 1 h, 3 µM [28]: 64%
Activity [29]: 26.3 ×10³ No_unit
Activity [30]: 2.64 ×10³ No_unit
metabolised at 1 h, 3 µM [31]: 73%
